Measured values reported in ChEMBL document CHEMBL1124794, “Synthesis, chemistry, and antineoplastic activity of alpha-halopyridinium salts: potential pyridone prodrugs of acylated vinylogous carbinolamine tumor inhibitors” (J Med Chem, 1990).
“And” between values parts separate entries of the source, which are not always exact repeats. Equal entries are not always repeated. Values belong to the molecule of their own block, whether it stands above or below them.

Assays:
[1] = Effect of Ionic strength (0.25 M NaCl)on the hydrolysis of pyridinium Moity in 0.02 M buffer concentration, pH 7.4,25 degree C; type: ADME
In short: (§1)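 Pyridinium salt in 0.02 M phosphate buffer, pH 7.4, 25 °C, with NaCl varied 0.10–1.0 M. Loss of the pyridinium chromophore's UV absorbance maximum (conversion to pyridone) followed over time. Pseudo-first-order kobs and half-life derived from that decay.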

[2] = Effect of phosphate buffer on the hydrolysis of alpha Fluoropyridinium Moity at the concentration of 0.05M, pH 8.0,25degree C; type: ADME
In short: (§2)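 α-Fluoropyridinium hydrolysis to pyridone in phosphate buffer at 0.02, 0.05 or 0.10 M, pH 6.5 or 8.0, ionic strength […] °C. Pyridinium UV absorbance maximum followed with time to give pseudo-first-order kobs and half-life.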

[3] = Effect of Ionic strength (0.50 M NaCl)on the hydrolysis of pyridinium Moity in 0.02 M buffer concentration, pH 7.4,25 degree C; type: ADME; in short: as §1
[4] = Half life at the buffer concentration of 0.10 M.; type: ADME; in short: as §2
[5] = Half life at the concentration of 0.02 M.; type: ADME
[6] = test system: MX1; assay: In vivo activity against murine MX-1 tumor system at the dose of 75 mg/kg, activity expressed as TDS; 4/6; type: functional, Mus musculus
[7] = In vivo activity against murine M5076 tumor system at the dose of 25 mg/kg, activity expressed as body weight difference; type: functional, Mus musculus
In short: (§3)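 M5076: ascitic fluid with ca. 10^6 cells inoculated ip into CD2F1 mice. Dosing started 24 h after inoculation and was then given every 4 days for four doses in total, from solutions or suspensions made fresh each day. Toxicity day survivors were scored on day 5. Body weight difference is day 14 minus day 1. %T/C is based on median survival time versus controls.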

[8] = test system: L1210; assay: In vivo activity against murine L1210 tumor system at the dose of 50 mg/kg, activity expressed as TDS; 5/6; type: functional, Mus musculus
In short: as §3, with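 “L1210 lymphocytic leukemia:” for “M5076:”, “injected” for “inoculated”, “repeated daily” for “then given every 4 days”, “five” for “four”, “5” for “14”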

[9] = test system: P388; assay: In vivo activity against P388 Lymphocytic Leukemia in CD2F1 mice at the dose of 100 mg/kg, activity expressed as body weight difference; type: functional, Mus musculus
In short: (§4)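 CD2F1 mice were inoculated with ascitic fluid holding ca. 10^6 P388 cells. Drug was given daily from 24 h after inoculation, from solutions or suspensions made fresh each day, some as a saline suspension. TDS is survivors/initial animals on day 5. BWD is body weight on day 5 minus day 1. %T/C compares median survival of treated and control mice.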

[10] = test system: P388; assay: In vivo activity against P388 Lymphocytic Leukemia in CD2F1 mice at the dose of 12.5 mg/kg, activity expressed as body weight difference; type: functional, Mus musculus; in short: as §4
[11] = test system: P388; assay: In vivo activity against P388 Lymphocytic Leukemia in CD2F1 mice at the dose of 50 mg/kg, activity expressed as body weight difference; type: functional, Mus musculus; in short: as §4
[12] = In vivo activity against murine M5076 tumor system at the dose of 50 mg/kg, activity expressed as body weight difference; type: functional, Mus musculus
[13] = Effect of pH on carbamate hydrolysis in 0.05 M buffer concentration at the pH 6.0, 25 degree C.; type: ADME
In short: (§5)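 Bis-carbamate in acetonitrile–water (1:1; buffer added to a 0.5 mg/mL acetonitrile solution), 0.05 M buffer, ionic strength 0.136 (KCl), 25 ± 0.1 °C. Buffers: phosphate pH 2.0; citrate pH 3.0–3.5; succinate pH 4.0; acetate pH 5.0; phosphate pH 6.0–8.0; borate pH 9.0; carbonate pH 10.0. HPLC bis-carbamate peak-area loss, ln(area0/areat) vs time slope = kobs. Duplicates averaged.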

[14] = Effect of pH on carbamate hydrolysis in 0.05 M buffer concentration at the pH 10.0, 25 degree C.; type: ADME; in short: as §5
[15] = Half life at the buffer concentration of 0.025 M.; type: ADME
In short: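 Bis-carbamate in acetonitrile–water (1:1), 25 ± 0.1 °C. Citrate buffer at pH 3.0 or phosphate buffer at pH 7.4, at 0.01, 0.025 or 0.05 M, ionic strength 0.136 (KCl). Kinetics followed by HPLC as the decrease in bis-carbamate peak area. The regression slope of ln(area0/areat) vs time gave pseudo-first-order kobs. Duplicates averaged.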

[16] = Half life at the concentration of 0.025 M.; type: ADME
[17] = Half life at the ionic strength; type: ADME
[18] = Half life at the pH 10.0; type: ADME; conditions: buffer; in short: as §5
[19] = test system: L1210; assay: In vivo activity against murine L1210 tumor system at the dose of 166.7 mg/kg, activity expressed as body weight difference; T-C; type: functional, Mus musculus
In short: as §3, with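 “L1210 lymphocytic leukemia:” for “M5076:”, “injected” for “inoculated”, “repeated daily” for “then given every 4 days”, “five” for “four”, “5” for “14”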

[20] = test system: L1210; assay: In vivo activity against murine L1210 tumor system at the dose of 21.6 mg/kg, activity expressed as body weight difference; T-C; type: functional, Mus musculus
In short: as §3, with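 “L1210 lymphocytic leukemia:” for “M5076:”, “injected” for “inoculated”, “repeated daily” for “then given every 4 days”, “five” for “four”, “5” for “14”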

[21] = test system: L1210; assay: In vivo activity against murine L1210 tumor system at the dose of 166.7 mg/kg, activity expressed as %T/C.; type: functional, Mus musculus
In short: as §3, with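 “L1210 lymphocytic leukemia:” for “M5076:”, “injected” for “inoculated”, “repeated daily” for “then given every 4 days”, “five” for “four”, “5” for “14”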

[22] = In vivo activity against murine M5076 tumor system at the dose of 21.6 mg/kg, activity expressed as %T/C.; type: functional, Mus musculus; in short: as §3
[23] = In vivo activity against murine M5076 tumor system at the dose of 166.7 mg/kg, activity expressed as TDS; 4/10; type: functional, Mus musculus; in short: as §3
[24] = test system: L1210; assay: In vivo activity against murine L1210 tumor system at the dose of 36 mg/kg, activity expressed as %T/C.; type: functional, Mus musculus
In short: as §3, with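 “L1210 lymphocytic leukemia:” for “M5076:”, “injected” for “inoculated”, “repeated daily” for “then given every 4 days”, “five” for “four”, “5” for “14”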

[25] = test system: L1210; assay: In vivo activity against murine L1210 tumor system at the dose of 60mg/kg, activity expressed as %T/C.; type: functional, Mus musculus
In short: as §3, with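 “L1210 lymphocytic leukemia:” for “M5076:”, “injected” for “inoculated”, “repeated daily” for “then given every 4 days”, “five” for “four”, “5” for “14”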

[26] = test system: L1210; assay: In vivo activity against murine L1210 tumor system at the dose of 21.6 mg/kg, activity expressed as TDS; 6/6; type: functional, Mus musculus
In short: as §3, with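 “L1210 lymphocytic leukemia:” for “M5076:”, “injected” for “inoculated”, “repeated daily” for “then given every 4 days”, “five” for “four”, “5” for “14”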

[27] = In vivo activity against murine M5076 tumor system at the dose of 100 mg/kg, activity expressed as body weight difference; T-C; type: functional, Mus musculus; in short: as §3
[28] = In vivo activity against murine M5076 tumor system at the dose of 166.7 mg/kg, activity expressed as body weight difference; T-C; type: functional, Mus musculus; in short: as §3
[29] = In vivo activity against murine M5076 tumor system at the dose of 60 mg/kg, activity expressed as body weight difference; T-C; type: functional, Mus musculus
[30] = In vivo activity against murine M5076 tumor system at the dose of 100 mg/kg, activity expressed as KE; type: functional, Mus musculus; in short: as §3
[31] = In vivo activity against murine M5076 tumor system at the dose of 21.6 mg/kg, activity expressed as KE; type: functional, Mus musculus; in short: as §3
[32] = test system: P388; assay: In vivo activity against P388 Lymphocytic Leukemia in CD2F1 mice at the dose of 100 mg/kg, activity expressed as body weight difference; T-C; type: functional, Mus musculus; in short: as §4
[33] = test system: P388; assay: In vivo activity against P388 Lymphocytic Leukemia in CD2F1 mice at the dose of 25 mg/kg, activity expressed as body weight difference; T-C; type: functional, Mus musculus; in short: as §4
[34] = test system: P388; assay: In vivo activity against P388 Lymphocytic Leukemia in CD2F1 mice at the dose of 25 mg/kg, activity expressed as KE; type: functional, Mus musculus

- K obs [1]: 0.02 min⁻¹
- K obs [2]: 0.02 min⁻¹
- K obs [3]: 0.011 min⁻¹
- T1/2 [4]: 50.3 min and 19.25 min
- half-life [5]: 133 min
SMILES: CC(C)NC(=O)OCc1c(COC(=O)NC(C)C)c(-c2cc[n+](C)c(F)c2)n2c1CCC2.[I-]
- TDS [6]: 4
- BWD [7]: 0.4 g
- TDS [8]: 5
- BWD [9]: -7.6 g
- BWD [10]: -1.3 g
- BWD [11]: -0.8 g
- BWD [12]: 1.4 g

- K obs [13]: 0.0135 min⁻¹
- K obs [14]: 0.0133 min⁻¹
- half-life [15]: 51.9 min
- half-life [16]: 20.3 min
- T1/2 [17]: 55.89 min and 86.65 min
- half-life [17]: 53.5 min
- half-life [18]: 52.3 min
SMILES: CC(C)NC(=O)OCc1c(COC(=O)NC(C)C)c(-c2ccn(C)c(=O)c2)n2c1CCC2
- BWD [19]: -3.8 g
- BWD [20]: -0.3 g
- T/C [21]: 110%
- T/C [22]: 107%
- TDS [23]: 4
- T/C [24]: 135%
- T/C [25]: 141%
- TDS [26]: 6
- BWD [27]: -1.3 g
- BWD [28]: -5.8 g
- BWD [29]: 0.9 g
- KE [30]: -1.49
- KE [31]: -1.93
- BWD [32]: -1.8 g
- BWD [33]: -0.6 g
- KE [34]: -0.5
